# Screens (PubChem)
# Only some compounds are listed: those with a hit (about 4.1% of all), similar ones and a draw of the others.
# KCNK3 block – human KCNK3 channel inhibition, primary screen; O14649; CHO-KCNK3 thallium flux, FluxOR fluorescence; stronger effect = lower value; B-score at 10 µM; 340,000 tested, 0.84% active; AID 602410;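 active = B-score under library mean minus 4 SD, starting fluorescence ratio at most library mean plus 5 SD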;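 note: more negative B-score means stronger inhibition of thallium flux through KCNK3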
# Target sequence (O14649 whole entry, looked up): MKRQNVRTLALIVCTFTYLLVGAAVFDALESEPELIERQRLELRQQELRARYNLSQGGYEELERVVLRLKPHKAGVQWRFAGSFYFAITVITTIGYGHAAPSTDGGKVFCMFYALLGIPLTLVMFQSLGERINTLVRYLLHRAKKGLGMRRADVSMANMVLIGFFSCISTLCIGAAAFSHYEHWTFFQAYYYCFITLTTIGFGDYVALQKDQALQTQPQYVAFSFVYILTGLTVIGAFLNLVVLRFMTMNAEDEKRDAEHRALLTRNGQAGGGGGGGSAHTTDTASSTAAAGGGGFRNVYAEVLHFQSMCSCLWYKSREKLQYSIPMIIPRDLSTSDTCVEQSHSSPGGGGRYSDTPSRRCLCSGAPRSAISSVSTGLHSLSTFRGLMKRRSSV
# hERG rescue – shields human hERG channel from block by proarrhythmic agents; CHO-hERG, FluxOR thallium flux, dofetilide IC70 present; activation (rescue from dofetilide block), less the hit threshold, % at 10 µM; 310,000 tested, 0.51% active; AID 1511;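 active = activation above the mean of controls blocked by dofetilide plus 5 SD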;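 note: thallium influx through hERG after potassium depolarization seen as dye fluorescence rise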
# KCNQ1 act – potentiators or activators of human KCNQ1 potassium channel. P51787. CHO-K1 KCNQ1, thallium flux FluxOR fluorescence; stronger effect = higher value. 310,000 tested, 0.35% active. B-score at 10 µM;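 active = fluorescence ratio B-score, a plate-corrected score, at least three library SD, with initial intensity B-score within 5 SD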
#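 assay system = CHO-K1 cells stably expressing KCNQ1 | medium = assay buffer, equal DMSO in all wells | timing = 37 °C overnight plating, 90-min dark dye load, 20-min compound pretreatment | measured by = kinetic FluxOR thallium fluorescence, 10-s 1-Hz baseline, 110-s post-stimulus read | measure = fluorescence change relative to baseline, converted to B score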
# KCNK9 block – human KCNK9 channel inhibition | Q9NPC2 | B-score at 10 µM | 310,000 tested, 1.2% active | HEK293 KCNK9, FluxOR thallium flux fluorescence; stronger effect = lower value;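 active = ratio B-score over 3 SD below the library mean, with starting fluorescence within 5 SD of its mean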;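 note: negative B-score means less thallium flux so channel inhibition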
# Target sequence (Q9NPC2 whole entry, looked up): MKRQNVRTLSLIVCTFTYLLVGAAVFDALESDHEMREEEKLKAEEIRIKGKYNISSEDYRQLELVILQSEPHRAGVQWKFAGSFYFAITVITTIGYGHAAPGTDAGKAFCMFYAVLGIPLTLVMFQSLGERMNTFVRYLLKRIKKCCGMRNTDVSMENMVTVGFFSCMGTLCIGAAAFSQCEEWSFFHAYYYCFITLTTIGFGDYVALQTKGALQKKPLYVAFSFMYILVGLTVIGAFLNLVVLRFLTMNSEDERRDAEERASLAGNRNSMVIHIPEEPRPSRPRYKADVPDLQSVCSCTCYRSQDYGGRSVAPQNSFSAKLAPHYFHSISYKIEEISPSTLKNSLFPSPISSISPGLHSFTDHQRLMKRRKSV
# KCC2 mod – modulators of human KCC2 chloride dependent transport; Q9H2X9; 190,000 tested, 2.2% active; B-score of Tl+ flux slope (higher = more flux/activation; lower = inhibition) at 10 µM; KCC2 cells, thallium flux FluoZin-2 fluorescence;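 active = thallium flux slope and its plate-corrected score both differing from the plate sample mean at a set confidence after two filtering rounds, in either direction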;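 note: slope of fluorescence scaled to starting intensity during 10 to 20 s after thallium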
# KCNQ1 inh – blocks the human KCNQ1 potassium channel. AID 2642. 310,000 tested, 1.3% active. CHO-K1 KCNQ1, FluxOR thallium flux fluorescence; stronger effect = higher value. B-score at 10 µM;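 active = compounds whose thallium flux B-score, printed positive for inhibition, exceeds three library SD while starting fluorescence stays within three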;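 note: channel opened by potassium depolarization with thallium stimulus after 20 min compound exposure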
# KCNQ1 inh valid – confirmation of human KCNQ1 potassium channel inhibitors; shares compounds with KCNQ1 inh; KCNQ1 cell line, FluxOR thallium flux fluorescence; inhibition, % at 10 µM; 1,600 tested, 93% active; AID 588353;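 active = primary screen active, with duplicate mean exceeding buffer control mean plus 3 SD of buffer wells, cut at about 28% in these data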;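 note: 0% = buffer control ratio and 100% = XE991 inhibitor control ratio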
# CHO Tl flux – activity in parental CHO cells lacking KCNQ1; shares compounds with KCNQ1 inh; parental CHO-K1, FluxOR thallium flux fluorescence ratio; stronger effect = lower value; zero means no signal rise above baseline; fluorescence ratio (Tl flux) at 10 µM; 1,600 tested, 21% active;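 active = mean of duplicate thallium-flux fluorescence ratios in parental host cells more than 5 SD below the buffer control mean, cut at about 0.38 in these data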;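 note: ratio is peak minus minimum fluorescence divided by baseline fluorescence; actives read low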
# KCNQ1 APC inh – human KCNQ1 inhibition validated by electrophysiology. shares compounds with KCNQ1 inh. KCNQ1-CHO cells, automated patch clamp current. calls only at 10 µM. 490 tested, 20% active. AID 624120;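 active = KCNQ1 current drop exceeding 3 SD of negative control wells, seen in both duplicate runs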;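 note: steady state current during a 2 s step from -80 to +40 mV; negative values mean current inhibition and positive values mean potentiation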
# KCNQ2 spec – KCNQ1 inhibitor that also blocks rat KCNQ2 channel; shares compounds with KCNQ1 inh; KCNQ2 cells, FluxOR thallium flux fluorescence; inhibition, % at 10 µM; 1,600 tested, 71% active; AID 651746;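 active = mean percent inhibition of the KCNQ2 thallium signal more than 5 SD above the buffer-only control wells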;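 note: KCNQ2 expressed in CHO cells; 0% = buffer control wells and 100% = XE-991 inhibitor control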
# KCNQ1 KCNE1 spec – human KCNQ1/KCNE1 inhibition in KCNQ1 specificity screen; AID 652147; inhibition, % at 10 µM; KCNQ1/KCNE1 cells, FluxOR thallium flux fluorescence; 1,600 tested, 77% active; shares compounds with KCNQ1 inh;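 active = mean percent inhibition of duplicate wells above the buffer-only control mean plus 3 SD of those controls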;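 note: 0% = buffer only wells and 100% = XE-991 inhibitor control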
# KCNK9 inh conf – human KCNK9 inhibitor confirmation; HEK293 KCNK9 cells, FluxOR thallium flux fluorescence; shares compounds with KCNK9 block; inhibition, % at 10 µM; 4,900 tested, 43% active;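 active = thallium signal inhibited by more than 5 SD of the compound-free buffer control wells, on both duplicate plates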;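 note: 0% = assay buffer control wells without compound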
# Kir2-1 spec – tests whether KCNK9 modulators also affect mouse Kir2.1; AID 492993; shares compounds with KCNK9 block; inhibition, % at 10 µM; Kir2.1 cells, FluxOR thallium flux fluorescence; 4,900 tested, 4% active;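 active = thallium signal drop more than 5 SD beyond the mean of the no-compound control wells, seen in both duplicate plates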;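 note: signal is fluorescence rise after thallium addition divided by baseline fluorescence; plate controls were assay buffer only for no effect and full block by chlorpromazine control for full effect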
# HEK293 Tl ctr – non-induced cell nonspecific activity of KCNK9 modulators | shares compounds with KCNK9 block | non-induced KCNK9-HEK293, FluxOR thallium flux | inhibition, % at 10 µM | 4,900 tested, 40% active | AID 492997;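 active = thallium signal drop beyond 5 SD of the untreated control mean, on both duplicate plates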;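 note: plate controls were buffer only IC0 wells for no effect and SID17386958 at its maximal inhibitory level for full effect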
# KCNK3 confirm – confirmation of human KCNK3 two-pore domain potassium channel inhibitors; ratio percent of control, % at 10 µM; shares compounds with KCNK3 block; 2,400 tested, 99% active; AID 651638; CHO-KCNK3 thallium flux, FluxOR fluorescence; 0% buffer, 100% carvedilol maximal block;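 active = ratio percent of control, averaged over triplicates, above buffer control mean plus 5 SD, cut at about 64% in these data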;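 note: ratio is the fluorescence rise from min to max over baseline after thallium stimulus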
# KCNK3 noninduced – KCNK3 inhibitor counter-screen hit in non-induced cells; non-induced KCNK3 parental cells, FluxOR thallium flux; stronger effect = lower value; 2,400 tested, 40% active; shares compounds with KCNK3 block; thallium flux ratio (lower = more inhibition) at 10 µM;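 active = thallium flux ratio, averaged over three wells, more than 5 SD below the buffer control mean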;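 note: host cells are CHO cells without KCNK3 induction; ratio is peak minus trough fluorescence over baseline then normalized to buffer controls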
# Starred values were filed as active, the others as inactive; i = inactive; nt = no result shown; + = active, no number.
SMILES,KCNK3 block,hERG rescue,KCNQ1 act,KCNK9 block,KCC2 mod,KCNQ1 inh,KCNQ1 inh valid,CHO Tl flux,KCNQ2 spec,KCNQ1 KCNE1 spec,KCNK3 confirm,KCNK3 noninduced,others
Oc1ccc2ccccc2c1C=NCc1ccccc1,i,-3,i,i,-1.3,i,nt,nt,nt,nt,nt,nt,KCNK9 inh conf=i;Kir2-1 spec=i;HEK293 Tl ctr=i
Cc1cccc2nc(-c3cccnc3)c(NCCC(C)C)n12,-10*,4.9*,i,-9.1*,0.56,11*,139*,0.37*,119%*,157%*,141*,0.13*,KCNK9 inh conf=37%*;Kir2-1 spec=i;HEK293 Tl ctr=36%*
CC(C)Oc1ccc(-c2nc(NCC3CCCO3)c3ccccc3n2)cc1 (stereo not drawn),i,-14,i,i,-0.95,8*,98*,0.46,108%*,120%*,nt,nt,KCNQ1 APC inh=i
CCOC(=O)c1c(NC(=O)C(C)OC(=O)c2ccc(NC(=O)CC#N)cc2)sc2c1CCCC2 (stereo not drawn),-9.1*,-12,i,i,nt,8*,104*,0.44,91%*,187%*,87*,0.14*,KCNQ1 APC inh=i
CCOc1ccc(CCNC(=O)c2ccc3c(=O)[nH]c4c(C(=O)NC(C)C)sc(=S)n4c3c2)cc1,-9*,-27,i,i,nt,15*,156*,0.33*,97%*,+,108*,i,
COc1ccc(-c2noc(COc3ccc(C)c(C)c3)n2)cc1OC,i,-14,i,i,nt,i,nt,nt,nt,nt,nt,nt,KCNK9 inh conf=i;Kir2-1 spec=i;HEK293 Tl ctr=i
O=C(O)c1cccc(NC2=C(Cl)C(=O)c3ccccc3C2=O)c1,-8.7*,-29,i,i,-2.3,16*,155*,0.28*,119%*,+,126*,0.12*,
CN(CC(=O)Nc1cccc(S(=O)(=O)N2CCOCC2)c1)CC(=O)Nc1ccc(Cl)c(C(F)(F)F)c1,-11*,-27,i,i,nt,8*,118*,0.43,93%*,54%*,120*,0.14*,KCNQ1 APC inh=i
O=C(OC1CO[C@H]2O[C@@H]1[C@H](OC(=O)c1ccccc1)[C@H]2OC(=O)c1ccccc1)c1ccccc1 (stereo partly drawn),i,-12,i,i,nt,i,nt,nt,nt,nt,nt,nt,KCNK9 inh conf=i;Kir2-1 spec=i;HEK293 Tl ctr=i
CC(=O)c1ccc(-c2ccc(-c3cc(=O)oc4c(C(C)C)ccc(C)c34)cc2)cc1,i,nt,nt,nt,nt,nt,nt,nt,nt,nt,nt,nt,
CSc1cccc(NC(=O)N2CCc3ccc(NC(=O)c4ccccn4)cc3C2)c1,-11*,-12,i,i,nt,6*,112*,0.48,104%*,178%*,112*,0.16*,KCNQ1 APC inh=i
CN1c2ccccc2Oc2nnc(Cl)cc21,i,-2,i,i,0.14,i,nt,nt,nt,nt,nt,nt,
CC1Cc2ccccc2N1C(=S)NC1CCCC1 (stereo not drawn),i,-13,i,i,nt,i,nt,nt,nt,nt,nt,nt,KCNK9 inh conf=i;Kir2-1 spec=i;HEK293 Tl ctr=i
O=C(NC1CCCC1)c1ccc2c(c1)N(Cc1ccc(F)cc1)CCS2,-9.3*,-12,i,-14*,nt,9*,76*,0.39,98%*,90%*,96*,i,KCNK9 inh conf=74%*;Kir2-1 spec=i;HEK293 Tl ctr=42%*
O=C(N/N=C/c1cccs1)c1ccc(NC(=O)c2ccccc2Cl)cc1,i,-6,i,i,1.1,i,nt,nt,nt,nt,nt,nt,
COc1ccccc1NC(=O)c1cc2cc(Br)ccc2cc1O,-8.8*,-22,i,i,-0.11,9*,126*,0.45,97%*,107%*,135*,0.11*,KCNQ1 APC inh=i
CCc1nnc(NS(=O)(=O)c2ccc(N/C=C(\C=O)c3nc4cc(Cl)ccc4o3)cc2)s1,i,-15,i,i,2.1,i,nt,nt,nt,nt,nt,nt,KCNK9 inh conf=i;Kir2-1 spec=i;HEK293 Tl ctr=i
O=C(OCc1ccccn1)c1ccc(COc2ccc3ccccc3c2)o1,-10*,-31,i,-7*,-0.89,8*,148*,0.35*,121%*,+,122*,0.15*,
C(=N\N1CCN(Cc2cccc3ccccc23)CC1)/c1cccs1,i,-4,i,i,-0.039,i,nt,nt,nt,nt,nt,nt,KCNK9 inh conf=i;Kir2-1 spec=i;HEK293 Tl ctr=i
CC(C)=CCc1c(O)cc2oc3c(CC=C(C)C)c(O)c(O)c(CC=C(C)C)c3c(=O)c2c1O,-9.2*,-34,i,-13*,0.36,16*,150*,0.35*,124%*,+,146*,0.11*,KCNK9 inh conf=62%*;Kir2-1 spec=i;HEK293 Tl ctr=34%*
Cc1cc(C)c(C#N)c(SCSCc2ccccc2)n1,-9.7*,-18,i,i,-0.25,6*,86*,0.38*,110%*,125%*,107*,i,
CSc1nc(N)n2nc(-c3ccccc3)cc2n1,i,-7,i,i,0.17,i,nt,nt,nt,nt,nt,nt,
S=C(NCc1ccccc1)NC1CCCc2ccccc21 (stereo not drawn),-13*,-12,i,i,-0.67,8*,0,0.48,66%*,i,112*,i,
O=S(=O)(c1ccc(F)c(F)c1)N1CCN(CCc2ccccc2)CC1,i,-5,i,i,nt,i,nt,nt,nt,nt,nt,nt,KCNK9 inh conf=i;Kir2-1 spec=i;HEK293 Tl ctr=i
